Results: ChEMBL document CHEMBL1140566, “Discovery of novel isoxazolines as anti-tuberculosis agents” (Bioorg Med Chem Lett, 2007)
Converted amounts (≈) assume the structure as drawn.

What was measured:
[1] = Solubility at pH 6.0 by shake-flask method; type: physicochemical; conditions: buffer
In short: (§1)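 Aqueous solubility was determined by a miniaturized shake-flask method at pH 6.0 and at pH 7.4, reported in mg/L.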

[2] = Protein binding in rat; type: ADME, organism-based; conditions: plasma, read-out: PB (converted)
In short: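 Plasma protein binding was measured by equilibrium dialysis in RED devices and reported as percent bound.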

[3] = test system: Mycobacterium tuberculosis; test: Antituberculosis activity against Mycobacterium tuberculosis by microbroth dilution method; type: functional
In short: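 M. tuberculosis susceptibility was measured by microbroth dilution and reported as MIC90 in μg/mL.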

[4] = Solubility at pH 7.4 by shake-flask method; type: physicochemical; conditions: buffer; in short: as §1
[5] = Stability in rat liver microsomes after 90 mins; type: ADME, Microsome; conditions: read-out: Stability
In short: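 Compounds were incubated with pooled rat liver microsomes and loss of parent was monitored. Intact parent was quantified by LC-MS/MS and reported as % remaining at 90 min.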

[6] = Volume of distribution in rat at 10 mg/kg, iv; type: ADME, organism-based; parameters: dose 10 mg/kg, route intravenous; conditions: in vivo
In short: (§2)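 Rats were given single doses at 10 mg/kg intravenously or 100 mg/kg orally. Half-life, AUC to infinity (μg·hr/L), volume of distribution (L/kg) and clearance (L/hr/kg) were derived for each route. Oral bioavailability was calculated relative to the IV dose.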

[7] = Half life in rat at 10 mg/kg, iv; type: ADME, organism-based; parameters: dose 10 mg/kg, route intravenous; conditions: in vivo; in short: as §2
[8] = AUC (0 to infinity) in rat at […]; type: ADME, organism-based; parameters: time infinity; conditions: plasma
Rattus norvegicus = test: Volume of distribution in rat at 100 mg/kg, po; type: ADME, organism-based; parameters: dose 100 mg/kg, route oral; conditions: in vivo; in short: as §2
[9] = Bioavailability in rat at 100 mg/kg, po; type: ADME, organism-based; conditions: in vivo; in short: as §2
[10] = Half life in rat at 100 mg/kg, po; type: ADME, organism-based; parameters: dose 100 mg/kg, route oral; conditions: in vivo; in short: as §2
[11] = test system: Mycobacterium tuberculosis; test: Antituberculosis activity in Mycobacterium tuberculosis infected rat assessed as reduction of colony formation; type: functional
[12] = Clearance in rat at 10 mg/kg, iv; type: ADME, organism-based; parameters: dose 10 mg/kg, route intravenous; conditions: in vivo; in short: as §2
[13] = Clearance in rat at 100 mg/kg, po; type: ADME, organism-based; parameters: dose 100 mg/kg, route oral; conditions: in vivo; in short: as §2
[14] = AUC (0 to infinity) in rat at 10 mg/kg, iv; type: ADME, organism-based; parameters: time infinity, dose 10 mg/kg, route intravenous; conditions: plasma; in short: as §2

Compound | solubility thermodynamic [1] [µg/mL] | fraction unbound [2] | MIC90 [3] [ng/mL] | remaining at 1.5 h [5] [%] | Log10 cfu [11] | other results
O=[N+]([O-])c1ccc(C2=NOC(c3ccc(N4CCCCC4)cc3)C2)o1 (stereo not given) | 0.017 (≈ 0.0498 µM) | 0.012 | 1.56 (≈ 0.00457 µM) | 6 | – | Solubility [4]: 0.014 µg/mL (≈ 0.041 µM)
CCCC1=NOC(c2ccc(N3CCN(Cc4ccccc4)CC3)cc2)C1 (stereo not given) | – | – | > 200000 | – | – | –
CCOC(=O)C1=NOC(c2ccc(N3CCN(Cc4ccccc4)CC3)cc2)C1 (stereo not given) | – | – | 1560 (≈ 3.96 µM) | – | – | –
O=[N+]([O-])c1ccc(C2=NOC(c3ccc(N4CCN(Cc5ccccc5)CC4)cc3)C2)o1 (stereo not given) | 3.34 (≈ 7.72 µM) | 0.001 | 0.05 (≈ 0.000116 µM) | 31 | 0.64 | Vd [6]: 2 L/kg; half-life [7]: 2.6 h; AUC(0-inf) [8]: 65900 ng·h/mL; Vd (Rattus norvegicus): 9.3 L/kg; bioavailability [9]: 34.5%; half-life [10]: 4.2 h; clearance [12]: 8.83 mL/min/kg; CL/F [13]: 26.3 mL/min/kg; solubility thermodynamic [4]: 0.236 µg/mL (≈ 0.546 µM); AUC(0-inf) [14]: 19100 ng·h/mL
CCOC(=O)N1CCN(c2ccc(C3CC(c4ccc([N+](=O)[O-])o4)=NO3)cc2)CC1 (stereo not given) | 4 (≈ 9.65 µM) | 0.01 | 0.1 (≈ 0.000241 µM) | 12 | 0.59 | solubility thermodynamic [4]: 3.6 µg/mL (≈ 8.69 µM)
CC(C)NC(=O)N1CCN(c2ccc(C3CC(c4ccc([N+](=O)[O-])o4)=NO3)cc2)CC1 (stereo not given) | 27.7 (≈ 64.8 µM) | 0.027 | 0.2 (≈ 0.000468 µM) | 26 | 0.83 | solubility thermodynamic [4]: 20 µg/mL (≈ 46.8 µM)
O=[N+]([O-])c1ccc(C2=NOC(c3ccc(N4CCN(Cc5ccccc5)CC4)cc3)C2)cc1 (stereo not given) | – | – | > 200000 | – | – | –
CC(C)(C)OC(=O)N1CCN(c2ccc(C3CC(c4ccc([N+](=O)[O-])o4)=NO3)cc2)CC1 (stereo not given) | – | – | 0.1 (≈ 0.000226 µM) | – | – | –
c1ccc(CN2CCN(c3ccc(C4CC(c5ccncc5)=NO4)cc3)CC2)cc1 (stereo not given) | – | – | 50000 (≈ 125 µM) | – | – | –
c1ccc(CN2CCN(c3ccc(C4CC(c5ccccn5)=NO4)cc3)CC2)cc1 (stereo not given) | – | – | > 200000 | – | – | –
NNC(=O)c1ccncc1 [ISONIAZID] | – | – | 25 (≈ 0.182 µM) | – | 3.98 | –
